Experimental data from ChEMBL document CHEMBL5058577, “EUbOPEN Chemogenomics Library 2 (Multiplex)” (2022).

Test system: HEK-293T
Assay: Multiplex assay against HEK293T
Type: toxicity, cell-based
Conditions: human
Summary of the method: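 Cells were classed with CellPathfinder machine-learning gating, first as Hoechst high-intensity objects or normal cells, then (normal cells) as healthy, pyknosed or fragmented nuclei, and finally (pyknosed cells) as mitotic or apoptotic. Staining of live cells at seeding used Hoechst33342, BioTracker Green Microtubule Cytoskeleton Dye, MitoTracker Red and Annexin V Alexa Fluor 680, with imaging on a CQ1 microscope at 37°C and 5% CO2 after compound addition. Tubulin, mitochondrial-mass and membrane-permeability phenotypes are per cents of healthy-nucleus cells.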

[1] = 12 h, 1 µM, compound concentration 1 uM, replicate 1
[2] = 12 h, 1 µM, compound concentration 1 uM, replicate 2
[3] = 12 h, 10 µM, compound concentration 10 uM, replicate 1
[4] = 12 h, 10 µM, compound concentration 10 uM, replicate 2
[5] = 24 h, 1 µM, compound concentration 1 uM, replicate 1
[6] = 24 h, 1 µM, compound concentration 1 uM, replicate 2
[7] = 24 h, 10 µM, compound concentration 10 uM, replicate 1
[8] = 24 h, 10 µM, compound concentration 10 uM, replicate 2
[9] = 48 h, 1 µM, compound concentration 1 uM, replicate 1
[10] = 48 h, 1 µM, compound concentration 1 uM, replicate 2
[11] = 48 h, 10 µM, compound concentration 10 uM, replicate 1
[12] = 48 h, 10 µM, compound concentration 10 uM, replicate 2

Structure (SMILES): CCCCC(=O)N(Cc1ccc(-c2ccccc2-c2nnn[nH]2)cc1)[C@H](C(=O)O)C(C)C
- Population Apoptotic (%) [1]: 44%
- Population Fragmented Nuclei (%) [1]: 7%
- Population Healthy Nuclei (%) [1]: 80%
- Population Hoechst High Intensity Objects (%) [1]: 9%
- Population Membrane Permeable-Phenotype (%) [1]: 0%
- Population Mitochondria Different-Phenotype (%) [1]: 36%
- Population Mitotic Cells (%) [1]: 55%
- Population Normal (%) [1]: 90%
- Population Pyknosed Nuclei (%) [1]: 12%
- Population Tubulin-Different-Phenotype (%) [1]: 16%
- Total Cell Count [1]: 469
- Population Apoptotic (%) [2]: 40%
- Population Fragmented Nuclei (%) [2]: 6%
- Population Healthy Nuclei (%) [2]: 74%
- Population Hoechst High Intensity Objects (%) [2]: 11%
- Population Mitochondria Different-Phenotype (%) [2]: 49%
- Population Mitotic Cells (%) [2]: 59%
- Population Normal (%) [2]: 88%
- Population Pyknosed Nuclei (%) [2]: 18%
- Population Tubulin-Different-Phenotype (%) [2]: 21%
- Total Cell Count [2]: 290
- Population Apoptotic (%) [3]: 21%
- Population Fragmented Nuclei (%) [3]: 7%
- Population Healthy Nuclei (%) [3]: 83%
- Population Hoechst High Intensity Objects (%) [3]: 5%
- Population Membrane Permeable-Phenotype (%) [3]: 0%
- Population Mitochondria Different-Phenotype (%) [3]: 30%
- Population Mitotic Cells (%) [3]: 78%
- Population Normal (%) [3]: 94%
- Population Pyknosed Nuclei (%) [3]: 8%
- Population Tubulin-Different-Phenotype (%) [3]: 19%
- Total Cell Count [3]: 507
- Population Apoptotic (%) [4]: 51%
- Population Fragmented Nuclei (%) [4]: 5%
- Population Healthy Nuclei (%) [4]: 81%
- Population Hoechst High Intensity Objects (%) [4]: 10%
- Population Mitochondria Different-Phenotype (%) [4]: 63%
- Population Mitotic Cells (%) [4]: 48%
- Population Normal (%) [4]: 89%
- Population Pyknosed Nuclei (%) [4]: 13%
- Total Cell Count [4]: 310
- Population Apoptotic (%) [5]: 30%
- Population Fragmented Nuclei (%) [5]: 11%
- Population Healthy Nuclei (%) [5]: 78%
- Population Hoechst High Intensity Objects (%) [5]: 5%
- Population Membrane Permeable-Phenotype (%) [5]: 0%
- Population Mitochondria Different-Phenotype (%) [5]: 21%
- Population Mitotic Cells (%) [5]: 70%
- Population Normal (%) [5]: 94%
- Population Pyknosed Nuclei (%) [5]: 10%
- Population Tubulin-Different-Phenotype (%) [5]: 12%
- Total Cell Count [5]: 630
- Population Apoptotic (%) [6]: 32%
- Population Fragmented Nuclei (%) [6]: 9%
- Population Healthy Nuclei (%) [6]: 82%
- Population Hoechst High Intensity Objects (%) [6]: 6%
- Population Mitochondria Different-Phenotype (%) [6]: 26%
- Population Mitotic Cells (%) [6]: 67%
- Population Normal (%) [6]: 93%
- Population Pyknosed Nuclei (%) [6]: 8%
- Total Cell Count [6]: 429
- Population Apoptotic (%) [7]: 20%
- Population Fragmented Nuclei (%) [7]: 9%
- Population Healthy Nuclei (%) [7]: 82%
- Population Hoechst High Intensity Objects (%) [7]: 5%
- Population Membrane Permeable-Phenotype (%) [7]: 0%
- Population Mitochondria Different-Phenotype (%) [7]: 19%
- Population Mitotic Cells (%) [7]: 79%
- Population Normal (%) [7]: 94%
- Population Pyknosed Nuclei (%) [7]: 7%
- Population Tubulin-Different-Phenotype (%) [7]: 11%
- Total Cell Count [7]: 663
- Population Apoptotic (%) [8]: 35%
- Population Hoechst High Intensity Objects (%) [8]: 7%
- Population Mitochondria Different-Phenotype (%) [8]: 30%
- Population Mitotic Cells (%) [8]: 64%
- Population Normal (%) [8]: 92%
- Population Tubulin-Different-Phenotype (%) [8]: 13%
- Total Cell Count [8]: 420
- Population Apoptotic (%) [9]: 18%
- Population Fragmented Nuclei (%) [9]: 13%
- Population Healthy Nuclei (%) [9]: 80%
- Population Hoechst High Intensity Objects (%) [9]: 2%
- Population Membrane Permeable-Phenotype (%) [9]: 1%
- Population Mitochondria Different-Phenotype (%) [9]: 12%
- Population Mitotic Cells (%) [9]: 81%
- Population Normal (%) [9]: 97%
- Population Pyknosed Nuclei (%) [9]: 5%
- Population Tubulin-Different-Phenotype (%) [9]: 7%
- Total Cell Count [9]: 1024
- Population Apoptotic (%) [10]: 19%
- Population Fragmented Nuclei (%) [10]: 14%
- Population Healthy Nuclei (%) [10]: 79%
- Population Hoechst High Intensity Objects (%) [10]: 3%
- Population Membrane Permeable-Phenotype (%) [10]: 0%
- Population Mitochondria Different-Phenotype (%) [10]: 16%
- Population Mitotic Cells (%) [10]: 80%
- Population Normal (%) [10]: 96%
- Population Pyknosed Nuclei (%) [10]: 6%
- Population Tubulin-Different-Phenotype (%) [10]: 9%
- Total Cell Count [10]: 653
- Population Apoptotic (%) [11]: 14%
- Population Fragmented Nuclei (%) [11]: 14%
- Population Healthy Nuclei (%) [11]: 81%
- Population Hoechst High Intensity Objects (%) [11]: 1%
- Population Membrane Permeable-Phenotype (%) [11]: 2%
- Population Mitochondria Different-Phenotype (%) [11]: 8%
- Population Mitotic Cells (%) [11]: 85%
- Population Normal (%) [11]: 98%
- Population Pyknosed Nuclei (%) [11]: 3%
- Population Tubulin-Different-Phenotype (%) [11]: 8%
- Total Cell Count [11]: 1205
- Population Apoptotic (%) [12]: 15%
- Population Healthy Nuclei (%) [12]: 78%
- Population Hoechst High Intensity Objects (%) [12]: 2%
- Population Membrane Permeable-Phenotype (%) [12]: 0%
- Population Mitochondria Different-Phenotype (%) [12]: 17%
- Population Mitotic Cells (%) [12]: 84%
- Population Normal (%) [12]: 97%
- Population Pyknosed Nuclei (%) [12]: 7%
- Total Cell Count [12]: 623
